These results are taken from ChEMBL document CHEMBL4130369, “Structure-activity relations of rosmarinic acid derivatives for the amyloid β aggregation inhibition and antioxidant properties” (Eur J Med Chem, 2017).

pEC50: −log10 of the molar value. Bounds are passed on as bounds.

Assay [1] is described as follows: Inhibition of butter milk XOD (unknown origin) at 100 uM using xanthine as substrate after 8 mins relative to control. A digest of the protocol: (§1)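 Butter-milk xanthine oxidase in 100 mM phosphate buffer, pH 7.6, with compound added in DMSO. Reaction started with 500 μM xanthine (solution concentration) at rt and stopped after 8 min with 1N HCl. Absorbance at 290 nm was compared with enzyme-activity and blank wells to calculate % inhibition.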

Assay [2] can be described thus: Inhibition of butter milk XOD (unknown origin) at 10 uM using xanthine as substrate after 8 mins relative to control. Put shortly: as §1
The nature of assay [3]: Antioxidant activity assessed as inhibition of DPPH radical at 500 uM incubated for 20 mins measured for 60 mins relative to control. Type of assay: functional. A digest of the protocol:
(§2)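 DPPH (40 μL of 1 mM stock) in EtOH; test compound added from 2 mM or 10 mM DMSO stocks at rt. Absorbance at 517 nm read continuously for 60 min. Radical trapping capacity was calculated from the 20 min reading.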

A short description of assay [4]: Antioxidant activity assessed as inhibition of DPPH radical at 100 uM incubated for 20 mins measured for 60 mins relative to control. The class given is functional. Put shortly:
as §2
A general note: Loss of DPPH colour is used to gauge radical scavenging.

Assay [5] has as its target T1, Amyloid-beta precursor protein (Homo sapiens, UniProt P05067). Kind of assay: Inhibition of QD-labeled amyloid beta (1 to 42) (unknown origin) aggregation after 24 hrs by inverted fluorescence microscopic method. A digest of the protocol: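 Modified MSHTS: 30 μM Aβ(1-42) plus 30 nM QD-labeled Aβ(1-42) with serial compound concentrations in PBS containing 5% EtOH and 3% DMSO, 37°C, 24 h. Coaggregates were imaged by inverted fluorescence microscopy with a color CCD. SD of pixel fluorescence in the well centre (100×100 pixels) was plotted against concentration, and EC50 was fitted by global EC50-shift fitting.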

The target in assay [6] is T1, Amyloid-beta precursor protein. Kind of assay: Inhibition of QD-labeled amyloid beta (1 to 42) (unknown origin) aggregation assessed as lag time of aggregation at 5.13 uM after 24 hrs by inverted fluorescence microscopic method (reference value: 4.44 mins).
The target is the same in assay [7]. Briefly: Inhibition of QD-labeled amyloid beta (1 to 42) (unknown origin) aggregation assessed as aggregation growth rate at 5.13 uM after 24 hrs by inverted fluorescence microscopic method (reference value: 0.533 /min).
Assay [8] shares this target. Briefly: Inhibition of QD-labeled amyloid beta (1 to 42) (unknown origin) aggregation assessed as change in fluorescence at 5.13 uM after 24 hrs by inverted fluorescence microscopic method (reference value: 6.77). A digest of the protocol:
(§3)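 Aβ(1-42) (30 μM) was co-incubated with 30 nM QD-labeled Aβ(1-42) and compound in PBS containing 5% EtOH and 3% DMSO at 37°C for 24 h. Coaggregates were imaged by inverted fluorescence microscope with a colour CCD camera. The read-out was the SD of fluorescence intensity over the central 100 × 100 pixels. Aggregation parameters came from Boltzmann fitting of SD versus time, compared with the no-inhibitor control.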

Assay [9] shares this target. Briefly: Inhibition of QD-labeled amyloid beta (1 to 42) (unknown origin) aggregation assessed as lag time of aggregation at 20.3 uM after 24 hrs by inverted fluorescence microscopic method (reference value: 4.44 mins).
Assay [10] has the same target. Kind of assay: Inhibition of QD-labeled amyloid beta (1 to 42) (unknown origin) aggregation assessed as aggregation growth rate at 20.3 uM after 24 hrs by inverted fluorescence microscopic method (reference value: 0.533 /min).
The target is the same in assay [11]. Briefly: Inhibition of QD-labeled amyloid beta (1 to 42) (unknown origin) aggregation assessed as change in fluorescence at 20.3 uM after 24 hrs by inverted fluorescence microscopic method (reference value: 6.77). A digest of the protocol: as §3
Assay [12] in a line: Inhibition of butter milk XOD (unknown origin) at 1 uM using xanthine as substrate after 8 mins relative to control. Put shortly:
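Buttermilk xanthine oxidase in 100 mM phosphate buffer pH 7.6 was mixed with compound in DMSO. The reaction was started with xanthine solution (500 μM as added) and run at rt for 8 min, then stopped with 1N HCl. Absorbance was read at 290 nm, and % inhibition was calculated against enzyme-activity and blank wells.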

T1 sequence (P05067 whole entry): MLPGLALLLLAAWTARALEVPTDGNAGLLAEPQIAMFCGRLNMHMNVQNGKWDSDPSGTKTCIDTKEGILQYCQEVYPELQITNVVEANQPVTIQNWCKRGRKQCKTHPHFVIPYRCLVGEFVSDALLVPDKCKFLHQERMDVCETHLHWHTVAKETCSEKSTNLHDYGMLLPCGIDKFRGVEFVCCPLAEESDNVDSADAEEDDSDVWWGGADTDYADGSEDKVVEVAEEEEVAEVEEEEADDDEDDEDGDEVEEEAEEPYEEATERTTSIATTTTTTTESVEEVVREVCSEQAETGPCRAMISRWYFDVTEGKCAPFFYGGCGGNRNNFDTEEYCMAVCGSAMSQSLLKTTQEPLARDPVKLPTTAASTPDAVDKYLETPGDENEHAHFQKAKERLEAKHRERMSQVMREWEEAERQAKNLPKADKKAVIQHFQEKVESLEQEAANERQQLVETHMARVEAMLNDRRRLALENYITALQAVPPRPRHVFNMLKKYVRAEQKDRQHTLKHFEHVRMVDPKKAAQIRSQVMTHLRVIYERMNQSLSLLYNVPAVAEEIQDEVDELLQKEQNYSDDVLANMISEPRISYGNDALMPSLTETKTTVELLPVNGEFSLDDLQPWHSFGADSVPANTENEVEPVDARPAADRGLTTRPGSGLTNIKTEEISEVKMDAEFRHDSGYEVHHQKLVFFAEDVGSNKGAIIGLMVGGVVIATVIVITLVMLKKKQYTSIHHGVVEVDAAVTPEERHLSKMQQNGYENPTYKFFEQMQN

In the case of `O=C(/C=C/c1ccc(O)c(O)c1)OCCCCCCO`, the inhibition – broadly, the percentage by which the read-out fell short of the control – is 51% in [1], under 10% in assay [2], 55% in [3] and 42% in assay [4]. For the same compound, the pEC50 (commonly the negative decadic logarithm of the EC50, by convention in mol/L) in assay [5] is 4.26.

Regarding `O=C(/C=C/c1ccccc1)OCCc1ccccc1` [PHENETHYL CINNAMATE], the inhibition in assay [1], in assay [2], in assay [3] and in [4] was under 10% in each case. In [5], the pEC50 was 2.98.

In the case of `CCCCCCOC(=O)/C=C/c1ccc(O)c(O)c1` [HEXYLCAFFEATE], the inhibition is under 10% in assay [1], 10% in [2], 61% in assay [3] and 45% in assay [4]. Also, the TIME in [6] was determined as 0.0183 h. Also, the K in assay [7] is 0.19 min⁻¹. Also, in assay [8], the Flu intensity was 3.68. Besides, in assay [5], the pEC50 is 5.29.

Take `O=C(O)/C=C/c1ccc(O)c(O)c1` [CAFFEIC ACID]: the inhibition in [1] was under 10%; in [2], under 10%; in assay [3], 63%; in [4], 49%. The compound also showed a pEC50 in [5] of 3.67.

`O=C(CCc1ccccc1)OCCc1ccc(O)c(O)c1`: the inhibition in assay [1] is under 10%; in assay [2], under 10%; in assay [3] it was 54%; in [4], 38%. The same compound had a pEC50 in [5] of 5.23.

With `O=C(/C=C/c1ccccc1)OCCc1ccc(O)c(O)c1`, the inhibition was 22% in assay [1], under 10% in assay [2], 56% in assay [3] and 40% in assay [4]. The compound also had a pEC50 in [5] of 5.10.

Take `O=C(/C=C/c1ccc(O)c(O)c1)OCCCCCO`: the inhibition in assay [1] is 84%; in assay [2] it was under 10%; in assay [3] it was 54%; in assay [4], 41%. The pEC50 in [5] was 4.10.

With `CC1=NN(c2ccccc2)C(=O)C1`, the inhibition lay in the range of 71 to 75% in assay [3] and 50 to 53% in [4].

Take `CCCCCNC(=O)/C=C/c1ccc(O)c(O)c1`: the inhibition in assay [1] is 33%; in assay [2], under 10%; in assay [3], 53%; in assay [4], 40%. Further, the pEC50 in assay [5] is 4.94.

`O=C(CCc1ccccc1)OCCc1ccccc1`: the inhibition in assay [1], in [2], in [3] and in [4] was under 10% each time. The compound further gave a pEC50 in [5] of 2.34.

For `O=C(/C=C/c1ccc(O)c(O)c1)NCCc1ccc(O)c(O)c1`, the inhibition was 30% in assay [1], under 10% in assay [2], 64% in assay [3] and 47% in assay [4]. The compound also had a negative logarithm of the EC50 (pEC50) in assay [5] of 4.16.

In the case of `O=C(/C=C/c1ccc(O)c(O)c1)OCCc1ccc(O)c(O)c1`, the inhibition in assay [1] was 80%; in assay [2] it was 26%; in [3], 46%; in [4], 37%. Besides, the pEC50 in [5] is 4.69.

As to `O=C(/C=C/c1ccc(O)c(O)c1)OCCc1ccccc1` [CAFFEIC ACID PHENETHYL ESTER], the inhibition in assay [1] is 62%; in [2] it was under 10%; in assay [3], 51%; in assay [4], 35%. In assay [5], this compound gave a pEC50 of 5.08.

As to `COc1ccc(CCOC(=O)CCc2ccccc2)cc1OC`, the inhibition in [1], in [2], in assay [3] and in assay [4] was under 10% each time. In assay [5], this compound gave a pEC50 of 3.56.

Take `C=CCOC(=O)/C=C/c1ccc(O)c(O)c1`: the inhibition was 22% in assay [1], under 10% in [2], 62% in assay [3] and 46% in [4]. For the same compound, the pEC50 in [5] was 4.63.

On to `NC(=O)C(Cc1ccc(O)c(O)c1)OC(=O)/C=C/c1ccc(O)c(O)c1` (stereo not given), for which the inhibition in [1] stood at 82%; in assay [2], 38%; in assay [3], 48%; in assay [4], 39%. This compound had a pEC50 in assay [5] of 4.66.

Turning to `CCCOC(=O)/C=C/c1ccc(O)c(O)c1`, the inhibition in assay [1] is 61%; in assay [2] it was under 10%; in assay [3], 63%; in assay [4] it was 46%. For the same compound, the pEC50 in assay [5] is 4.61.

As to `CCCCOC(=O)/C=C/c1ccc(O)c(O)c1` [BUTYL CAFFEATE], the inhibition was over 90% in assay [1], under 10% in assay [2], 62% in assay [3] and 46% in assay [4]. The compound further showed a pEC50 in assay [5] of 4.92.

On to `O=C(/C=C/c1ccc(O)c(O)c1)O[C@H](Cc1ccc(O)c(O)c1)C(=O)O` [ROSMARINIC ACID], for which, in assay [9], the TIME came to 0.093 h. Also, the inhibition in [1] was 27%; in assay [2], under 10%; in assay [3], 66%; in assay [4], 47%. For the same compound, in [10], the K came to 0.508 min⁻¹. Besides, the Flu intensity in assay [11] was determined as 3.4. In assay [5], this compound had a pEC50 of 4.69.

With `CCCCCOC(=O)/C=C/c1ccc(O)c(O)c1`, the inhibition in assay [1] was over 90%; in assay [2] it was 11%; in assay [3], 62%; in assay [4], 46%. This compound also gave a negative-log EC50 (pEC50) in [5] of 5.59.

`O=C(CCc1ccc(O)c(O)c1)OCCc1ccc(O)c(O)c1`: the inhibition in [1] was 21%; in assay [2], under 10%; in assay [3] it was 49%; in [4] it was 37%. This compound gave a pEC50 in assay [5] of 4.83.

As for `COc1ccc(CCOC(=O)/C=C/c2ccc(O)c(O)c2)cc1OC`, the inhibition came out at 43% in assay [1], 50% in assay [2], 59% in [3] and 43% in [4]. This compound also gave a negative logarithm of the EC50 (pEC50) in [5] of 4.40.

Take `CCCCCCCCCOC(=O)/C=C/c1ccc(O)c(O)c1`: the inhibition is 40% in assay [1], under 10% in assay [2], 61% in assay [3] and 45% in [4]. Moreover, the pEC50 in assay [5] is 5.02.

As for `COC(=O)/C=C/c1ccc(O)c(O)c1` [METHYLCAFFEATE], the inhibition in assay [1] is 65%; in [2], under 10%; in assay [3], 64%; in [4] it was 48%. This compound had a pEC50 in assay [5] of 4.17.

Regarding `CCCCCCC(=O)/C=C/c1ccc(O)c(O)c1`, the inhibition stood at 76% in assay [1], 12% in [2], 62% in [3] and 48% in assay [4]. Also, the pEC50 in assay [5] was 5.55.

As to `Oc1ncnc2[nH]ncc12`, the inhibition was over 90% in assay [2] and under 10% in assay [12].

`CCCCCCCOC(=O)/C=C/c1ccc(O)c(O)c1`: the inhibition in [1] turned out to be 25%; in [2] it was 11%; in assay [3] it was 63%; in assay [4] it was 46%. In [5], this compound had a negative logarithm of the EC50 (pEC50) of 4.98.
